Results as given in ChEMBL document CHEMBL4002555, “Bioactive Pentacyclic Triterpenoids from the Leaves of Cleistocalyx operculatus” (J Nat Prod, 2016).

Columns and labels:
RAW264.7 [1] = assay: Anti-inflammatory activity in mouse RAW264.7 cells assessed as inhibition of LPS-induced IL-6 production at 0.4 uM pretreated for 1 hr followed by LPS stimulation measured after 24 hrs by ELISA relative to control; format: functional
Summary of the method: (§1)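 LPS-stimulated RAW 264.7 macrophages, with IL-6 and TNF-α production read separately. Test concentrations were 0.4, 2, 10 and 50 μM, and dexamethasone was the reference drug. Results are given as percent inhibition of cytokine production.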

RAW264.7 [2] = assay: Anti-inflammatory activity in mouse RAW264.7 cells assessed as inhibition of LPS-induced TNF-alpha production at 2 uM pretreated for 1 hr followed by LPS stimulation measured after 24 hrs by ELISA relative to control; format: functional; summary of the method: as §1
MCF7 = assay: Cytotoxicity against human MCF7 cells after 72 hrs by MTT assay; format: functional, cell-based; conditions: MCF7, 72 h
Summary of the method: (§2)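 MTT growth-inhibition assay in human HepG2 hepatocellular, NCI-N87 gastric and MCF-7 breast carcinoma lines, with a doxorubicin positive control. IC50 values are means ± SD from three individual experiments; >10.0 μM was taken as noncytotoxic.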

NCI-N87 = assay: Cytotoxicity against human NCI-N87 cells after 72 hrs by MTT assay; format: functional, cell-based; conditions: NCI-N87, 72 h; summary of the method: as §2
RAW264.7 [3] = assay: Anti-inflammatory activity in mouse RAW264.7 cells assessed as inhibition of LPS-induced IL-6 production at 2 uM pretreated for 1 hr followed by LPS stimulation measured after 24 hrs by ELISA relative to control; format: functional; summary of the method: as §1
RAW264.7 [4] = assay: Anti-inflammatory activity in mouse RAW264.7 cells assessed as inhibition of LPS-induced TNF-alpha production at 0.4 uM pretreated for 1 hr followed by LPS stimulation measured after 24 hrs by ELISA relative to control; format: functional; summary of the method: as §1
HepG2 = assay: Cytotoxicity against human HepG2 cells after 72 hrs by MTT assay; format: functional, cell-based; conditions: HepG2, 72 h; summary of the method: as §2
[5] = Cytotoxicity against mouse RAW264.7 cells assessed as growth inhibition at 2 uM after 72 hrs by MTT assay relative to control; format: cell-based; conditions: read-out: GI
RAW264.7 [6] = assay: Anti-inflammatory activity in mouse RAW264.7 cells assessed as inhibition of LPS-induced TNF-alpha production at 10 uM pretreated for 1 hr followed by LPS stimulation measured after 24 hrs by ELISA relative to control; format: functional; summary of the method: as §1
[7] = Cytotoxicity against mouse RAW264.7 cells assessed as growth inhibition at 50 uM after 72 hrs by MTT assay relative to control; format: cell-based; conditions: read-out: GI
RAW264.7 [8] = assay: Anti-inflammatory activity in mouse RAW264.7 cells assessed as inhibition of LPS-induced IL-6 production at 10 uM pretreated for 1 hr followed by LPS stimulation measured after 24 hrs by ELISA relative to control; format: functional; summary of the method: as §1
RAW264.7 [9] = assay: Anti-inflammatory activity in mouse RAW264.7 cells assessed as inhibition of LPS-induced TNF-alpha production at 50 uM pretreated for 1 hr followed by LPS stimulation measured after 24 hrs by ELISA relative to control; format: functional; summary of the method: as §1
RAW264.7 [10] = assay: Anti-inflammatory activity in mouse RAW264.7 cells assessed as inhibition of LPS-induced IL-6 production at 50 uM pretreated for 1 hr followed by LPS stimulation measured after 24 hrs by ELISA relative to control; format: functional; summary of the method: as §1

**Q.** With `COC(=O)[C@]12CC=C(C)[C@@H](C)[C@@H]1[C@H]1CC[C@@H]3[C@@]4(C)CC[C@H](O)C(C)(C)[C@@H]4CC[C@@]3(C)[C@]1(C(=O)O)CC2` as the compound, how does the inhibition at 0.4 µM (RAW264.7 [1]) read?
**A.** 38.4%

**Q.** What about the inhibition at 2 µM (RAW264.7 [2]) of the same compound?
**A.** 42.9%

**Q.** What about the IC50 (MCF7) of the same compound?
**A.** 4.9 µM

**Q.** What about the IC50 (NCI-N87) of the same compound?
**A.** 6.5 µM

**Q.** And the inhibition at 2 µM (RAW264.7 [3])?
**A.** 51%

**Q.** And the inhibition at 0.4 µM (RAW264.7 [4])?
**A.** 39.1%

**Q.** What about the IC50 (HepG2) of the same compound?
**A.** 3.2 µM

**Q.** And the inhibition at 72 h, 2 µM [5]?
**A.** < 5%

**Q.** Which inhibition at 10 µM (RAW264.7 [6]) does the source give for `CC1(C)CC[C@@]23CC[C@]4(C)[C@@](OC2=O)([C@@H]3C1)[C@H]1O[C@H]1[C@@H]1[C@@]2(C)C[C@@H](O)[C@H](O)[C@@](C)(CO)[C@@H]2CC[C@]14C` here?
**A.** < 50%

**Q.** What about the inhibition at 0.4 µM (RAW264.7 [1]) of the same compound?
**A.** < 50%

**Q.** What about the inhibition at 2 µM (RAW264.7 [2]) of the same compound?
**A.** < 50%

**Q.** What about the IC50 (MCF7) of the same compound?
**A.** > 10 µM

**Q.** What about the inhibition at 72 h, 50 µM [7] of the same compound?
**A.** < 5%

**Q.** And the IC50 (NCI-N87)?
**A.** > 10 µM

**Q.** And the inhibition at 10 µM (RAW264.7 [8])?
**A.** < 50%

**Q.** And the inhibition at 50 µM (RAW264.7 [9])?
**A.** < 50%

**Q.** What about the inhibition at 50 µM (RAW264.7 [10]) of the same compound?
**A.** < 50%

**Q.** What about the inhibition at 2 µM (RAW264.7 [3]) of the same compound?
**A.** < 50%

**Q.** What about the inhibition at 0.4 µM (RAW264.7 [4]) of the same compound?
**A.** < 50%

**Q.** What about the IC50 (HepG2) of the same compound?
**A.** > 10 µM

**Q.** What does the source list for `CC1(C)CC[C@]2(C(=O)O)CC[C@]3(C)C(=CC(=O)[C@@H]4[C@@]5(C)C[C@@H](O)[C@H](O)[C@@](C)(CO)[C@@H]5CC[C@]43C)[C@@H]2C1`?
**A.** inhibition at 10 µM (RAW264.7 [6]): < 10%; inhibition at 2 µM (RAW264.7 [2]): < 10%; IC50 (MCF7): > 10 µM; inhibition at 72 h, 50 µM [7]: < 5%; IC50 (NCI-N87): > 10 µM; inhibition at 10 µM (RAW264.7 [8]): 35.2%; inhibition at 50 µM (RAW264.7 [9]): 18.8%; inhibition at 50 µM (RAW264.7 [10]): 63%; inhibition at 2 µM (RAW264.7 [3]): 33.8%; IC50 (HepG2): > 10 µM

**Q.** Which inhibition at 10 µM (RAW264.7 [6]) does the source give for `C=C1CC[C@]2(C(=O)O)CC[C@]3(C)C(=C[C@@H](OC)[C@@H]4[C@@]5(C)C[C@@H](O)[C@H](O)[C@@](C)(CO)[C@@H]5CC[C@]43C)[C@@H]2[C@H]1C` here?
**A.** < 50%

**Q.** And the inhibition at 0.4 µM (RAW264.7 [1])?
**A.** < 50%

**Q.** What about the inhibition at 2 µM (RAW264.7 [2]) of the same compound?
**A.** < 50%

**Q.** And the IC50 (MCF7)?
**A.** > 10 µM

**Q.** And the inhibition at 72 h, 50 µM [7]?
**A.** < 5%

**Q.** What about the IC50 (NCI-N87) of the same compound?
**A.** > 10 µM

**Q.** What about the inhibition at 10 µM (RAW264.7 [8]) of the same compound?
**A.** < 50%

**Q.** And the inhibition at 50 µM (RAW264.7 [9])?
**A.** < 50%

**Q.** What about the inhibition at 50 µM (RAW264.7 [10]) of the same compound?
**A.** < 50%

**Q.** And the inhibition at 2 µM (RAW264.7 [3])?
**A.** < 50%

**Q.** And the inhibition at 0.4 µM (RAW264.7 [4])?
**A.** < 50%

**Q.** What about the IC50 (HepG2) of the same compound?
**A.** > 10 µM

**Q.** For `CO[C@@H]1C=C2[C@@H]3CC(C)(C)CC[C@]3(C(=O)O)CC[C@@]2(C)[C@]2(C)CC[C@@H]3[C@](C)(C[C@@H](O)[C@H](O)[C@@]3(C)CO)[C@@H]12`, which inhibition at 10 µM (RAW264.7 [6]) is on record?
**A.** 54.1%

**Q.** And the inhibition at 2 µM (RAW264.7 [2])?
**A.** 22%

**Q.** And the IC50 (MCF7)?
**A.** > 10 µM

**Q.** And the inhibition at 72 h, 50 µM [7]?
**A.** < 5%

**Q.** And the IC50 (NCI-N87)?
**A.** > 10 µM

**Q.** What about the inhibition at 10 µM (RAW264.7 [8]) of the same compound?
**A.** 64.8%

**Q.** And the inhibition at 50 µM (RAW264.7 [9])?
**A.** 52.8%

**Q.** What about the inhibition at 50 µM (RAW264.7 [10]) of the same compound?
**A.** 68.8%

**Q.** What about the inhibition at 2 µM (RAW264.7 [3]) of the same compound?
**A.** 42.3%

**Q.** And the IC50 (HepG2)?
**A.** > 10 µM

**Q.** Which results are given for `C=C1CC[C@]2(C(=O)O)CC[C@]3(C)C(=CC(=O)[C@@H]4[C@@]5(C)C[C@@H](O)[C@H](O)[C@@](C)(CO)[C@@H]5CC[C@]43C)[C@@H]2[C@H]1C`?
**A.** inhibition at 10 µM (RAW264.7 [6]): < 50%; inhibition at 0.4 µM (RAW264.7 [1]): < 50%; inhibition at 2 µM (RAW264.7 [2]): < 50%; IC50 (MCF7): > 10 µM; inhibition at 72 h, 50 µM [7]: < 5%; IC50 (NCI-N87): > 10 µM; inhibition at 10 µM (RAW264.7 [8]): < 50%; inhibition at 50 µM (RAW264.7 [9]): < 50%; inhibition at 50 µM (RAW264.7 [10]): < 50%; inhibition at 2 µM (RAW264.7 [3]): < 50%; inhibition at 0.4 µM (RAW264.7 [4]): < 50%; IC50 (HepG2): > 10 µM
